Data: ChEMBL document CHEMBL2169809, “Identification of high-affinity P2Y₁₂ antagonists based on a phenylpyrazole glutamic acid piperazine backbone” (J Med Chem, 2012)

Columns and labels:
[1] = tested on: Platelet; assay: Inhibition of ADP-stimulated platelet aggregation in human platelet rich plasma by 96-well format based turbidimetric method; assay type: functional
In short: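 Citrated (ACD-A) donor blood was spun at 150g for 15 min at room temperature to give PRP. PRP was adjusted with PPP to 3 × 10^8 platelets/mL. Compound, diluted in NaCl, was preincubated with hPRP for 5 min before ADP was added.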

[2] = tested on: Platelet; assay: Inhibition of ADP-stimulated platelet aggregation in human platelet rich plasma by light transmission aggregometry based Born method; assay type: functional, cell-based
[3] = target: P2Y purinoceptor 12 (Homo sapiens, UniProt Q9H244); assay: Displacement of [33P]2-MeS-ADP from human recombinant P2Y12 receptor expressed in CHO cell membranes by scintillation counting method
P2Y purinoceptor 12, sequence (Q9H244 whole entry): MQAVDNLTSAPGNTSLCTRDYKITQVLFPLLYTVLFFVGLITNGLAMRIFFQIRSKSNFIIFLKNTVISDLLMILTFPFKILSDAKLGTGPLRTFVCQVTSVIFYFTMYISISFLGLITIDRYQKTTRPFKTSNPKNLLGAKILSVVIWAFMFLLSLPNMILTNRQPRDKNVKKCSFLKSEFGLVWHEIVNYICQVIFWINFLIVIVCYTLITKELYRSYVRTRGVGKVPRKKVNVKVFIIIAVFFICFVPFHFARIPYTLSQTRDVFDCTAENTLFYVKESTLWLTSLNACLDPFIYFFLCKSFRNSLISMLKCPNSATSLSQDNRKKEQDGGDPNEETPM

Row | Compound | IC50 [1] | IC50 [2] | Ki [3]
1 | CCCCOC(=O)N1CCN(C(=O)[C@H](CCC(=O)O)NC(=O)c2cc(OCC(=O)N3CCC[C@H]3C(=O)NC3CCC3)n(-c3ccccc3)n2)CC1 | 19 nM | 13 nM | 0.8 nM
2 | CCOC(=O)N1CCN(C(=O)[C@H](CNS(C)(=O)=O)NC(=O)c2cc(OCC(=O)N3CCC[C@H]3C(=O)NC3CCC3)n(-c3ccccc3)n2)CC1 | 1200 nM |  | 48 nM
3 | CCOC(=O)N1CCN(C(=O)[C@H](CCC(=O)O)NC(=O)c2cc(OCC(=O)N3CCC[C@H]3C(=O)NC(C)(C)C)n(-c3ccccc3)n2)CC1 | 17 nM | 70 nM | 41 nM
4 | CCOC(=O)N1CCN(C(=O)[C@H](CCC(=O)O)NC(=O)c2cc(OCC(=O)N3CCC(C(=O)NC4CCC4)C3)n(-c3ccccc3)n2)CC1 (some centres not stated) | 3130 nM |  | 238 nM
5 | CCOC(=O)N1CCN(C(=O)[C@H](CCC(=O)O)NC(=O)c2cc(OCC(=O)N3CCCC3=O)n(-c3ccccc3)n2)CC1 | 900 nM |  | 173 nM
6 | CCOC(=O)N1CCC(NC(=O)[C@H](CCC(=O)O)NC(=O)c2cc(OCC(=O)N3CCC[C@H]3C(=O)NC3CCC3)n(-c3ccccc3)n2)CC1 | > 5000 nM |  | > 5000 nM
7 | CCOC(=O)N1CCN(C(=O)[C@H](CCC(=O)O)NC(=O)c2cc(OCC(=O)N3CCC[C@H]3C(=O)NC3CCC3)n(-c3ccccc3)n2)[C@@H](C)C1 | 430 nM |  | 54 nM
8 | CCOC(=O)N1CCN(C(=O)[C@H](CC(C)C)NC(=O)c2cc(OCC(=O)N3CCC[C@H]3C(=O)NC3CCC3)n(-c3ccccc3)n2)CC1 | > 5000 nM |  | 207 nM
9 | CCC[C@H](NC(=O)c1cc(OCC(=O)N2CCC[C@H]2C(=O)NC2CCC2)n(-c2ccccc2)n1)C(=O)N1CCN(C(=O)OCC)CC1 | 3610 nM |  | 172 nM
10 | CCCCOC(=O)N1CCN(C(=O)[C@H](CCc2nnn[nH]2)NC(=O)c2cc(OCC(=O)N3CCC[C@H]3C(=O)NC3CCC3)n(-c3ccccc3)n2)CC1 | 50 nM | 79 nM | 
11 | CNc1cc2[nH]c(=O)n(-c3ccc(NC(=O)NS(=O)(=O)c4ccc(Cl)s4)cc3)c(=O)c2cc1F [ELINOGREL] | 2810 nM |  | 23 nM
12 | CCOC(=O)N1CCN(C(=O)[C@H](CCC(=O)O)NC(=O)c2cc(OCC(=O)N3CCC[C@H]3C(=O)N3CCCC3)n(-c3ccccc3)n2)CC1 | 600 nM |  | 219 nM
13 | CCOC(=O)N1CCN(C(=O)[C@H](CCC(=O)O)NC(=O)c2cc(OCC(=O)N3CCC[C@H]3C(=O)NC3CC3)n(-c3ccccc3)n2)CC1 | 13 nM |  | 105 nM
14 | CCOC(=O)N1CCN(C(=O)[C@H](CCC(=O)O)NC(=O)c2cc(OCC(=O)N3CCC[C@H]3C(=O)NC)n(-c3ccccc3)n2)CC1 | 1460 nM |  | 536 nM
15 | O=C(O)CC[C@H](NC(=O)c1cc(OCC(=O)N2CCC[C@H]2C(=O)NC2CCC2)n(-c2ccccc2)n1)C(=O)N1CCN(C(=O)OC2CCC2)CC1 | 14 nM |  | 5 nM
16 | CCOC(=O)N1CCN(C(=O)[C@H](CCC(=O)O)NC(=O)c2cc(OCC(=O)N3CC[C@@H](O)C3)n(-c3ccccc3)n2)CC1 | 1370 nM |  | 459 nM
17 | O=C(O)CC[C@H](NC(=O)c1cc(OCC(=O)N2CCC[C@H]2C(=O)NC2CCC2)n(-c2ccccc2)n1)C(=O)N1CCN(C(=O)OCc2ccccc2)CC1 | 124 nM |  | 5.7 nM
18 | CCOC(=O)N1CCN(C(=O)[C@H](CCC(=O)O)NC(=O)c2cc(OCC(=O)N3CCC[C@H]3c3nc(C)c[nH]3)n(-c3ccccc3)n2)CC1 | 380 nM |  | 56 nM
19 | CCOC(=O)N1CCN(C(=O)[C@@H](NC(=O)c2cc(OCC(=O)N3CCC[C@H]3C(=O)NC3CCC3)n(-c3ccccc3)n2)C(C)C)CC1 | 1900 nM |  | 183 nM
20 | CCOC(=O)N1CCN(C(=O)[C@H](CCC(=O)O)NC(=O)c2cc(OC(C)(C)C(=O)OCC)c3ccc(C)cc3n2)CC1 | 2600 nM |  | 86 nM
21 | CCNC(=O)[C@@H]1CCCN1C(=O)COc1cc(C(=O)N[C@@H](CCC(=O)O)C(=O)N2CCN(C(=O)OCC)CC2)nn1-c1ccccc1 | 475 nM |  | 303 nM
22 | CCOC(=O)N1CCN(C(=O)[C@H](CCNS(C)(=O)=O)NC(=O)c2cc(OCC(=O)N3CCC[C@H]3C(=O)NC3CCC3)n(-c3ccccc3)n2)CC1 |  |  | 23 nM
23 | CCOC(=O)N1CCN(C(=O)[C@H](CCC(=O)O)NC(=O)c2cc(OCC(=O)N3CCC[C@H]3C(=O)NC3CCC3)n(-c3ccccc3)n2)C[C@@H]1C | 1510 nM |  | 80 nM
24 | CCOC(=O)N1CCN(C(=O)[C@H](CCN)NC(=O)c2cc(OCC(=O)N3CCC[C@H]3C(=O)NC3CCC3)n(-c3ccccc3)n2)CC1 | 3770 nM |  | 180 nM

Row | Compound | IC50 [1] | IC50 [2] | Ki [3]
25 | CCOC(=O)N1CCN(C(=O)[C@H](CCNC(C)=O)NC(=O)c2cc(OCC(=O)N3CCC[C@H]3C(=O)NC3CCC3)n(-c3ccccc3)n2)CC1 | 675 nM |  | 42 nM
26 | CCOC(=O)N1CCN(C(=O)[C@H](CCC(=O)O)NC(=O)c2cc(OCC(=O)N3CCC[C@H]3C(=O)NC(C)C)n(-c3ccccc3)n2)CC1 |  |  | 56 nM
27 | CCOC(=O)N1CCN(C(=O)[C@H](CCC(=O)O)NC(=O)c2cc(OCC(=O)N(CC)CC)n(-c3ccccc3)n2)CC1 | > 10000 nM |  | > 5000 nM
28 | CCOC(=O)N1CCN(C(=O)[C@H](CCC(=O)O)NC(=O)c2cc(OCC(=O)C3CCC3)n(-c3ccccc3)n2)CC1 | 7410 nM |  | 574 nM
29 | CCOC(=O)N1CCN(C(=O)[C@H](CCC(=O)O)NC(=O)c2cc(OCC(=O)N3CCC[C@H]3C(N)=O)n(-c3ccccc3)n2)CC1 | 3100 nM |  | 283 nM
30 | O=C(O)CC[C@H](NC(=O)c1cc(OCC(=O)N2CCC[C@H]2C(=O)NC2CCC2)n(-c2ccccc2)n1)C(=O)N1CCN(C(=O)Oc2ccccc2)CC1 | 1080 nM |  | 71 nM
31 | CCOC(=O)N1CCN(C(=O)[C@H](CCC(=O)O)NC(=O)c2cc(OCC(=O)N3CC[C@H]3C(=O)NC3CCC3)n(-c3ccccc3)n2)CC1 | 76 nM |  | 42 nM
32 | CCOC(=O)N1CCN(C(=O)[C@H](CCC(=O)O)NC(=O)c2cc(OCC(N)=O)n(-c3ccccc3)n2)CC1 | 9050 nM |  | 2720 nM
33 | O=C(O)CC[C@H](NC(=O)c1cc(OCC(=O)N2CCC[C@H]2C(=O)NC2CCC2)n(-c2ccccc2)n1)C(=O)N1CCN(C(=O)c2ccccc2)CC1 | 1230 nM |  | 130 nM
34 | CCOC(=O)N1CCN(C(=O)[C@H](C)NC(=O)c2cc(OCC(=O)N3CCC[C@H]3C(=O)NC3CCC3)n(-c3ccccc3)n2)CC1 | 2210 nM |  | 111 nM
35 | CCOC(=O)N1CCN(C(=O)[C@H](CCC(=O)O)NC(=O)c2cc(OCC(=O)N3CCC[C@H]3C(=O)NC3CCC3)n(-c3ccccc3)n2)C[C@H]1C | 335 nM |  | 51 nM
36 | CCOC(=O)N1CCN(C(=O)[C@H](CCC(=O)O)NC(=O)c2cc(OCC(=O)N3CC(C(=O)NC4CCC4)C3)n(-c3ccccc3)n2)CC1 | 2940 nM |  | 613 nM
37 | CCCCOC(=O)NC1CCN(C(=O)[C@H](CCC(=O)O)NC(=O)c2cc(OCC(=O)N3CCC[C@H]3C(=O)NC3CCC3)n(-c3ccccc3)n2)C1 (some centres not stated) | 1880 nM |  | 82 nM
38 | CCOC(=O)N1CCN(C(=O)[C@H](CCC(=O)O)NC(=O)c2cc(OCC(=O)N3CCC[C@H]3C(=O)N(C)C3CCC3)n(-c3ccccc3)n2)CC1 | 220 nM |  | 27 nM
39 | CCCCOC(=O)N1CCC(NC(=O)[C@H](CCC(=O)O)NC(=O)c2cc(OCC(=O)N3CCC[C@H]3C(=O)NC3CCC3)n(-c3ccccc3)n2)C1 (some centres not stated) | > 5000 nM |  | 193 nM
40 | O=C(O)CC[C@H](NC(=O)c1cc(OCC(=O)N2CCC[C@H]2C(=O)NC2CCC2)n(-c2ccccc2)n1)C(=O)N1CCC(C(=O)c2ccccc2)CC1 | 1330 nM |  | 40 nM
41 | CCOC(=O)N1CCN(C(=O)[C@H](CCC(=O)O)NC(=O)c2cc(OCC(=O)N3CCC[C@H]3C(=O)NC3CCC3)n(-c3ccccc3)n2)[C@H](C)C1 | 72 nM |  | 7.7 nM
42 | CCOC(=O)N1CCN(C(=O)[C@H](CCC(=O)O)NC(=O)c2cc(=O)n(-c3ccccc3)[nH]2)CC1 | > 10000 nM |  | > 5000 nM
43 | CCOC(=O)N1CCN(C(=O)[C@H](CCC(=O)O)NC(=O)c2cc(OCC(=O)N3CCC[C@H]3c3ccccc3)n(-c3ccccc3)n2)CC1 |  |  | 33 nM
44 | CCOC(=O)N1CCN(C(=O)[C@H](CCCCO)NC(=O)c2cc(OCC(=O)N3CCC[C@H]3C(=O)NC3CCC3)n(-c3ccccc3)n2)CC1 | 2400 nM |  | 202 nM
45 | COc1cccc(N2CCN(C(=O)[C@H](CCC(=O)O)NC(=O)c3cc(OCC(=O)N4CCC[C@H]4C(=O)NC4CCC4)n(-c4ccccc4)n3)CC2)c1 | 790 nM |  | 30 nM
46 | CCOC(=O)N1CCN(C(=O)[C@H](CCC(=O)O)NC(=O)c2cc(OCC(=O)N3CCC[C@@H]3C(=O)NC3CC3)n(-c3ccccc3)n2)CC1 |  |  | 958 nM
47 | CCCSc1nc(N[C@@H]2C[C@H]2c2ccc(F)c(F)c2)c2nnn([C@@H]3C[C@H](OCCO)[C@@H](O)[C@H]3O)c2n1 [TICAGRELOR] | 1830 nM |  | 14 nM
